Laboratory results as given in ChEMBL document CHEMBL1124253, “(8 beta)-Ergoline-8-carboxylic acid cycloalkyl esters as serotonin antagonists: structure-activity study” (J Med Chem, 1988).

Each compound was assayed against Serotonin 2 (5-HT2) receptor (Rattus norvegicus) (UniProt P30994+P08909+P14842) (assay: Binding affinity to the 5-hydroxytryptamine 2 receptor assayed by antagonism of serotonin-induced contractions in the rat jugular vein).
In short: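 Jugular vein rings mounted in organ baths of modified Krebs solution and equilibrated 1–2 h. Control cumulative serotonin contraction curves were run, then tissues were incubated 1 h with antagonist and serotonin curves were repeated. For each antagonist concentration, K_B = [B]/(dose ratio − 1), where dose ratio = agonist ED50 with antagonist / control ED50. Values reported as −log K_B.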

Sequence of Serotonin 2 (5-HT2) receptor (Rattus norvegicus) (P08909 whole entry, looked up): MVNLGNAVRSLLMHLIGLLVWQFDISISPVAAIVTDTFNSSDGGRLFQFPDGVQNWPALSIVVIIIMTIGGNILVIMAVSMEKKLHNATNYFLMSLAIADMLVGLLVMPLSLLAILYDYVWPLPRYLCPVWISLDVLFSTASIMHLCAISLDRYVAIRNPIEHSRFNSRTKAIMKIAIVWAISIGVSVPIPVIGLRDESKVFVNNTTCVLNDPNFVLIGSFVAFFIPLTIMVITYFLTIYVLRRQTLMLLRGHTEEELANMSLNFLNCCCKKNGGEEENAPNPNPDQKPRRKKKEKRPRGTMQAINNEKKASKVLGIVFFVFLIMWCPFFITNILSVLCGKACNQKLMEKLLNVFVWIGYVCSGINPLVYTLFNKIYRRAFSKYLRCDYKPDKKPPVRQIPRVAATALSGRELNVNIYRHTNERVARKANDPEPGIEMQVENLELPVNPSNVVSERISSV
Sequence of Serotonin 2 (5-HT2) receptor (Rattus norvegicus) (P14842 whole entry, looked up): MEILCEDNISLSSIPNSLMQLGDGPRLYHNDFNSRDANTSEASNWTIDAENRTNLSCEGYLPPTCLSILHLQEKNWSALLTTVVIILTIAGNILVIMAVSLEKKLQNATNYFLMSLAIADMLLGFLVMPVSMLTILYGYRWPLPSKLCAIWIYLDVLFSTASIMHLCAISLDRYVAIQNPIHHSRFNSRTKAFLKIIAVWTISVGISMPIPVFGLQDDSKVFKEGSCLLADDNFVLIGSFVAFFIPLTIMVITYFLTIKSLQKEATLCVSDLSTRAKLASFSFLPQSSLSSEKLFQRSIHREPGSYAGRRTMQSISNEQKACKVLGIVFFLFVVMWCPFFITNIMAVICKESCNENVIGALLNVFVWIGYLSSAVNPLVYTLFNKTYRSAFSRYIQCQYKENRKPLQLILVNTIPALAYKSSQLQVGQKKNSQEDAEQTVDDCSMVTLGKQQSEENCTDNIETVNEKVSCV
Sequence of Serotonin 2 (5-HT2) receptor (Rattus norvegicus) (P30994 whole entry, looked up): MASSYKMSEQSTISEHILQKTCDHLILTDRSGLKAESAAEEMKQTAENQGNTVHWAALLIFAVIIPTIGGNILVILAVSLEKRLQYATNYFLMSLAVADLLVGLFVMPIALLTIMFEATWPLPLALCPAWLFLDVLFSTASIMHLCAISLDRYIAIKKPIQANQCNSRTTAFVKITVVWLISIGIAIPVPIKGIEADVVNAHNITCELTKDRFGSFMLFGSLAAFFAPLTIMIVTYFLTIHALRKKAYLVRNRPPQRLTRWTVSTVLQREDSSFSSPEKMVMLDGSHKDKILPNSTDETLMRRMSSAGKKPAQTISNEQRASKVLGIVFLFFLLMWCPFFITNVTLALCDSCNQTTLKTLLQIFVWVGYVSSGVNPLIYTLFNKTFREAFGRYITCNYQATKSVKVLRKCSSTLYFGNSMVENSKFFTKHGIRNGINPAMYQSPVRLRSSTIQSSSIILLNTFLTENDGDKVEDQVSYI

Structure (SMILES)	-Log KB
CC(O)C(C)OC(=O)[C@@H]1CC2c3cccc4c3c(cn4C(C)C)CC2N(C)C1 (some centres not stated)	10.3
CC(C)n1cc2c3c(cccc31)C1C[C@@H](C(=O)OC3CCOCC3)CN(C)C1C2 (some centres not stated)	9.86
CCN1C[C@H](C(=O)OC2CCCCC2)CC2c3cccc4c3c(cn4C(C)C)CC21 (some centres not stated)	7.81
CN1C[C@H](C(=O)OC2CCCCC2)CC2c3cccc4c3c(cn4C)CC21 (some centres not stated)	8.12
CC(C)n1cc2c3c(cccc31)C1C[C@@H](C(=O)OC3CCCCC3)CN(C)C1C2 (some centres not stated)	8.67
CC(C)n1cc2c3c(cccc31)C1C[C@@H](C(=O)O[C@H]3CC[C@H](C)CC3)CN(C)C1C2 (some centres not stated)	7.21
CC(C)n1cc2c3c(cccc31)C1C[C@@H](C(=O)OC3CCC(=O)CC3)CN(C)C1C2 (some centres not stated)	10
CCC(CC)n1cc2c3c(cccc31)C1C[C@@H](C(=O)OC3CCCCC3)CN(C)C1C2 (some centres not stated)	7.31
CC(C)n1cc2c3c(cccc31)C1C[C@@H](C(=O)OC3CCCCCC3)CN(C)C1C2 (some centres not stated)	7.73
CN1C[C@H](C(=O)OC2CCCCC2)CC2c3cccc4[nH]cc(c34)CC21 (some centres not stated)	8.05
CCCN1C[C@H](C(=O)OC2CCCCC2)CC2c3cccc4c3c(cn4C(C)C)CC21 (some centres not stated)	7.07
CC(C)n1cc2c3c(cccc31)C1C[C@@H](C(=O)O[C@H]3CC[C@@H](C)CC3)CN(C)C1C2 (some centres not stated)	7.69
CC(C)n1cc2c3c(cccc31)C1C[C@@H](C(=O)OC3CCCCC3)CNC1C2 (some centres not stated)	< 6
CN1C[C@H](C(=O)OC2CCCCC2)CC2c3cccc4c3c(cn4Cc3ccccc3)CC21 (some centres not stated)	6.52
CC(C)n1cc2c3c(cccc31)C1C[C@@H](C(=O)OC3CCCCC3O)CN(C)C1C2 (some centres not stated)	9.47
CCCCN1C[C@H](C(=O)OC2CCCCC2)CC2c3cccc4c3c(cn4C(C)C)CC21 (some centres not stated)	7.4
CC(C)n1cc2c3c(cccc31)C1C[C@@H](C(=O)OC3CCCC3)CN(C)C1C2 (some centres not stated)	8.91
CC(C)n1cc2c3c(cccc31)C1C[C@@H](C(=O)OC3CCC(O)CC3)CN(C)C1C2 (some centres not stated)	10.2
CC(C)n1cc2c3c(cccc31)C1C[C@@H](C(=O)OC3CCCCC3=O)CN(C)C1C2 (some centres not stated)	9.31
CC1CCCC(C)C1OC(=O)[C@@H]1CC2c3cccc4c3c(cn4C(C)C)CC2N(C)C1 (some centres not stated)	7.32
CC(C)n1cc2c3c(cccc31)C1C[C@@H](C(=O)OC3CCC3)CN(C)C1C2 (some centres not stated)	8.22
CC(C)N1C[C@H](C(=O)OC2CCCCC2)CC2c3cccc4c3c(cn4C(C)C)CC21 (some centres not stated)	6.42
